Data taken from ChEMBL document CHEMBL2390929, “New nitric oxide donating 1,2,4-triazole/oxime hybrids: synthesis, investigation of anti-inflammatory, ulceroginic liability and antiproliferative activities” (Bioorg Med Chem, 2013).

Legend:
T47D = test: Cytotoxicity against human T47D cells assessed as cell growth at 10^-5 M after 48 hrs by SRB assay; format: functional; details: read-out: Activity
How it was run: (§1)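 NCI-60 one-dose screen across nine tumour subpanels. Each agent added once at 10^-5 M, cultures incubated 48 h. Endpoint is sulforhodamine B protein staining read spectrophotometrically. Output is percent growth of treated cells relative to untreated controls.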

MDA-MB-231 = test: Cytotoxicity against human MDA-MB-231 cells assessed as cell growth at 10^-5 M after 48 hrs by SRB assay; format: functional; details: MDA-MB-231, 48 h, read-out: Activity
How it was run: (§2)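 NCI 60-cell-line primary one-dose screen across nine tumour subpanels. Compound added at a single concentration of 10^-5 M and cultures incubated 48 h. Endpoint was sulforhodamine B protein staining read spectrophotometrically, with growth expressed as percent of untreated control cells.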

DU-145 = test: Cytotoxicity against human DU145 cells assessed as cell growth at 10^-5 M after 48 hrs by SRB assay; format: functional; details: DU-145, 48 h, read-out: Activity; how it was run: as §2
ACHN = test: Cytotoxicity against human ACHN cells assessed as cell growth at 10^-5 M after 48 hrs by SRB assay; format: functional; details: read-out: Activity; how it was run: as §2
A498 = test: Cytotoxicity against human A498 cells assessed as cell growth at 10^-5 M after 48 hrs by SRB assay; format: functional; details: A498, 48 h, read-out: Activity; how it was run: as §2
786-0 = test: Cytotoxicity against human 786-0 cells assessed as cell growth at 10^-5 M after 48 hrs by SRB assay; format: functional; details: 786-0, 48 h, read-out: Activity; how it was run: as §2
NCI/ADR-RES = test: Cytotoxicity against human NCI/ADR-RES cells assessed as cell growth at 10^-5 M after 48 hrs by SRB assay; format: functional; details: read-out: Activity; how it was run: as §2
SK-OV-3 = test: Cytotoxicity against human SKOV3 cells assessed as cell growth at 10^-5 M after 48 hrs by SRB assay; format: functional; details: SK-OV-3, 48 h, read-out: Activity; how it was run: as §1
OVCAR-4 = test: Cytotoxicity against human OVCAR4 cells assessed as cell growth at 10^-5 M after 48 hrs by SRB assay; format: functional; details: OVCAR-4, 48 h, read-out: Activity; how it was run: as §2
OVCAR-3 = test: Cytotoxicity against human OVCAR3 cells assessed as cell growth at 10^-5 M after 48 hrs by SRB assay; format: functional; details: OVCAR-3, 48 h, read-out: Activity; how it was run: as §2
UACC-62 = test: Cytotoxicity against human UACC62 cells assessed as cell growth at 10^-5 M after 48 hrs by SRB assay; format: functional; details: UACC-62, 48 h, read-out: Activity; how it was run: as §1
UACC-257 = test: Cytotoxicity against human UACC257 cells assessed as cell growth at 10^-5 M after 48 hrs by SRB assay; format: functional; details: UACC-257, 48 h, read-out: Activity; how it was run: as §1
SK-MEL-5 = test: Cytotoxicity against human SK-MEL-5 cells assessed as cell growth at 10^-5 M after 48 hrs by SRB assay; format: functional; details: SK-MEL-5, 48 h, read-out: Activity; how it was run: as §1
SK-MEL-2 = test: Cytotoxicity against human SK-MEL-2 cells assessed as cell growth at 10^-5 M after 48 hrs by SRB assay; format: functional; details: SK-MEL-2, 48 h, read-out: Activity; how it was run: as §2
SK-MEL-28 = test: Cytotoxicity against human SK-MEL-28 cells assessed as cell growth at 10^-5 M after 48 hrs by SRB assay; format: functional; details: SK-MEL-28, 48 h, read-out: Activity; how it was run: as §1
MDA-MB-435 = test: Cytotoxicity against human MDA-MB-435 cells assessed as cell growth at 10^-5 M after 48 hrs by SRB assay; format: functional; details: MDA-MB-435, 48 h, read-out: Activity; how it was run: as §2
Malme-3M = test: Cytotoxicity against human MALME-3M cells assessed as cell growth at 10^-5 M after 48 hrs by SRB assay; format: functional; details: read-out: Activity; how it was run: as §2
SNB-19 = test: Cytotoxicity against human SNB19 cells assessed as cell growth at 10^-5 M after 48 hrs by SRB assay; format: functional; details: SNB-19, 48 h, read-out: Activity; how it was run: as §1
SF-539 = test: Cytotoxicity against human SF539 cells assessed as cell growth at 10^-5 M after 48 hrs by SRB assay; format: functional; details: SF-539, 48 h, read-out: Activity; how it was run: as §2
KM12 = test: Cytotoxicity against human KM12 cells assessed as cell growth at 10^-5 M after 48 hrs by SRB assay; format: functional; details: KM12, 48 h, read-out: Activity; how it was run: as §2
HCT-15 = test: Cytotoxicity against human HCT15 cells assessed as cell growth at 10^-5 M after 48 hrs by SRB assay; format: functional; details: HCT-15, 48 h, read-out: Activity; how it was run: as §2
HT-29 = test: Cytotoxicity against human HT-29 cells assessed as cell growth at 10^-5 M after 48 hrs by SRB assay; format: functional; details: HT-29, 48 h, read-out: Activity; how it was run: as §2
HCC 2998 = test: Cytotoxicity against human HCC2998 cells assessed as cell growth at 10^-5 M after 48 hrs by SRB assay; format: functional; details: HCC 2998, 48 h, read-out: Activity; how it was run: as §2
NCI-H226 = test: Cytotoxicity against human NCI-H226 cells assessed as cell growth at 10^-5 M after 48 hrs by SRB assay; format: functional; details: NCI-H226, 48 h, read-out: Activity; how it was run: as §2
HOP-92 = test: Cytotoxicity against human HOP92 cells assessed as cell growth at 10^-5 M after 48 hrs by SRB assay; format: functional; details: HOP-92, 48 h, read-out: Activity; how it was run: as §2
A549 = test: Cytotoxicity against human A549 cells assessed as cell growth at 10^-5 M after 48 hrs by SRB assay; format: functional; details: A549, 48 h, read-out: Activity; how it was run: as §2
CCRF-CEM = test: Cytotoxicity against human CCRF-CEM cells assessed as cell growth at 10^-5 M after 48 hrs by SRB assay; format: functional; details: read-out: Activity; how it was run: as §2
Rattus norvegicus = test: Gastrointestinal toxicity in albino rat assessed as ulcer index at 0.28 mmol/kg, po (reference value: 0.60 +/- 0.05); format: organism-based; details: in vivo
[1] = Induction of nitric oxide release in phosphate buffer at pH 7.4 at 0.1 mM after 6 hrs by Griess method in presence of 0.5 mM of N-acetylcysteine; format: physicochemical; details: pH 7.4, 6 h, 100 µM
How it was run: (§3)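 Compound in DMF diluted to final 10^-4 M in 1:1 50 mM phosphate buffer pH 7.4/MeOH with 5×10^-4 M N-acetylcysteine, 37 °C. Aliquot mixed with Griess reagent, 10 min at room temperature, A546 read. Nitrite quantified against sodium nitrite standards (10–80 nmol/mL); NO expressed as mol/mol. n = 4 reaction mixtures per compound.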

[2] = Induction of nitric oxide release in phosphate buffer at pH 7.4 at 0.1 mM after 5 hrs by Griess method in presence of 0.5 mM of N-acetylcysteine; format: physicochemical; details: pH 7.4, 5 h, 100 µM; how it was run: as §3
[3] = Induction of nitric oxide release in phosphate buffer at pH 7.4 at 0.1 mM after 4 hrs by Griess method in presence of 0.5 mM of N-acetylcysteine; format: physicochemical; details: pH 7.4, 4 h, 100 µM; how it was run: as §3
[4] = Induction of nitric oxide release in phosphate buffer at pH 7.4 at 0.1 mM after 3 hrs by Griess method in presence of 0.5 mM of N-acetylcysteine; format: physicochemical; details: pH 7.4, 3 h, 100 µM; how it was run: as §3

| Structure (SMILES) | growth at 10 µM (T47D) [%] | growth at 10 µM (MDA-MB-231) [%] | growth at 10 µM (DU-145) [%] | growth at 10 µM (ACHN) [%] | growth at 10 µM (A498) [%] | growth at 10 µM (786-0) [%] | growth at 10 µM (NCI/ADR-RES) [%] | growth at 10 µM (SK-OV-3) [%] | growth at 10 µM (OVCAR-4) [%] | growth at 10 µM (OVCAR-3) [%] | growth at 10 µM (UACC-62) [%] | growth at 10 µM (UACC-257) [%] | growth at 10 µM (SK-MEL-5) [%] | growth at 10 µM (SK-MEL-2) [%] | growth at 10 µM (SK-MEL-28) [%] | growth at 10 µM (MDA-MB-435) [%] | growth at 10 µM (Malme-3M) [%] | growth at 10 µM (SNB-19) [%] | growth at 10 µM (SF-539) [%] | growth at 10 µM (KM12) [%] | other results |
| --- | --- | --- | --- | --- | --- | --- | --- | --- | --- | --- | --- | --- | --- | --- | --- | --- | --- | --- | --- | --- | --- |
| COc1cc(-c2nnc(SC/C(=N/O)c3ccccc3)n2-c2ccccc2)cc(OC)c1OC | 88.8 | 93.7 | 123 | 99.3 | 98.4 | 94.7 | 98.8 | 110 | 84.8 | 114 | 84 | 102 | 84.6 | 98.3 | 90.3 | 104 | 95.3 | 95.2 | 102 | 108 | growth at 10 µM (HCT-15): 99.1%; growth at 10 µM (HT-29): 99.5%; growth at 10 µM (HCC 2998): 108%; growth at 10 µM (NCI-H226): 94.1%; growth at 10 µM (HOP-92): 81.2%; growth at 10 µM (A549): 94.7%; growth at 10 µM (CCRF-CEM): 88.5%; UI (Rattus norvegicus): 5.52; Activity [1]: 0.15 mol/mol; Activity [2]: 0.16 mol/mol; Activity [3]: 0.14 mol/mol; Activity [4]: 0.12 mol/mol |
| C=CCn1c(SC/C(=N\O)c2ccccc2)nnc1-c1ccc(OC)c(OC)c1 | 90.4 | 94.4 | 114 | 97.8 | 97.4 | 119 | 93 | 110 | 91 | 110 | 99.9 | 102 | 101 | 100 | 99 | 105 | 92.5 | 99.5 | 95.6 | 106 | growth at 10 µM (HCT-15): 99%; growth at 10 µM (HT-29): 93.5%; growth at 10 µM (HCC 2998): 100%; growth at 10 µM (NCI-H226): 103%; growth at 10 µM (HOP-92): 81.9%; growth at 10 µM (A549): 98.1%; growth at 10 µM (CCRF-CEM): 98.3%; UI (Rattus norvegicus): 1.82; Activity [1]: 0.13 mol/mol; Activity [2]: 0.24 mol/mol; Activity [3]: 0.17 mol/mol; Activity [4]: 0.17 mol/mol |
| CCn1c(SC/C(=N/O)c2ccccc2)nnc1-c1ccccc1 | 120 | 94.6 | 107 | 105 | 69.3 | 105 | 103 | 89.7 | 85.5 | 121 | 86.2 | 104 | 100 | 108 | 106 | 105 | 98.7 | 99 | 93.7 | 110 | growth at 10 µM (HCT-15): 101%; growth at 10 µM (HT-29): 104%; growth at 10 µM (HCC 2998): 96.6%; growth at 10 µM (NCI-H226): 108%; growth at 10 µM (HOP-92): 62.5%; growth at 10 µM (A549): 101%; growth at 10 µM (CCRF-CEM): 88.9%; UI (Rattus norvegicus): 1.78; Activity [1]: 0.13 mol/mol; Activity [2]: 0.14 mol/mol; Activity [3]: 0.13 mol/mol; Activity [4]: 0.12 mol/mol |
